Results from ChEMBL document CHEMBL4513216, “Probing the Open Global Health Chemical Diversity Library for Multistage-Active Starting Points for Next-Generation Antimalarials” (ACS Infect Dis, 2020).

Assay: Toxicity liver stage against HepG2, at 10uM
Assay type: cell-based
Design: test concentration 10 uM, cell line HepG2-A16-CD81EGFP
Details: human, HepG2-A16-CD81EGFP cells; read-out: INHIBITION
Procedure, shortened: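 Uninfected HepG2-A16-CD81EGFP cells, 3 × 10^3 per well, 1536-well, plated on prespotted compound at 10 μM final, parasite-free screening media added to match infected plates; puromycin 10 μM positive, DMSO 0.5% negative; run in parallel with 48 h PbLuc assay at 37 °C, 5% CO2; viability by CellTiter-Glo luminescence, normalized to controls.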

| Compound | cytotoxicity at 10 µM [%] |
| --- | --- |
| CCC(CNC(=O)c1cccc(S(=O)(=O)NC)c1)N1CCCC1 (configuration not stated) | -4.18 |
| COC(=O)CNC(=O)C1(NC(=O)c2ccc3[nH]ncc3c2)CCCC1 | -2.23 |
| Cc1cccc(CN(C(=O)NCc2ccccn2)C2CC2)c1 | -6.73 |
| CCn1c(C2CCN(C(=O)c3cc(CC(C)C)on3)CC2)nn(C)c1=O | -3.89 |
| COCC(C)(O)CNC(=O)Nc1cccc(OC)c1OC (configuration not stated) | -2.75 |
| CCCc1nc(N2CCCN(c3ncccn3)CC2)c2cnn(C)c2n1 | -1.18 |
| O=C(c1cc(-c2ccco2)cs1)N1CCCC1 | 11 |
| COCCOC1CCN(C(C(=O)O)c2ccc(OC)c(F)c2)CC1 (configuration not stated) | 7.42 |
| CCCn1cc(C(=O)NCC(=O)NC2CC2)c(C)n1 | -3.91 |
| Cc1ccc(CN2CC[C@H]3OCC[C@@]3(C(=O)N3CCCO3)C2)s1 | 2.08 |
| CN(Cc1cccnc1)C1CC2(CCN(c3ccccn3)CC2)C1 | 2.86 |
| COc1cccc(CC(=O)N2CCN(C)c3ncccc3C2)c1 | 2.33 |
| Cc1cnc(C(=O)N2C[C@@H]3CC[C@H]2CN(c2cnccn2)C3)cn1 | 10.1 |
| CCOC(=O)N1CC(=O)N(CCc2ccccc2)CC(O)C1 (configuration not stated) | -4.73 |
| COc1ccc(C)cc1C(C)NCc1cnnn1C (configuration not stated) | 0.211 |
| COc1ccc(S(=O)(=O)NCCCc2ccc(N(C)C)cc2)cc1F | -2.59 |
| CCOc1ccnc(N2CCCN(c3nc(CC)ns3)CC2)n1 | 1.19 |
| CNC(=O)c1cn2cc(-c3ccccc3Cl)n(CC=C(C)C)c(=O)c2n1 | -7.05 |
| CCN(CCn1cccn1)Cc1nc(-c2ccc(F)cc2)oc1C | 1.07 |
| O=C(Nc1cnn(CCN2CCOCC2)c1)c1ccccc1O | -3.38 |
| COc1ccc2c(c1)Cc1c-2nc(N)c(C#N)c1C1CCOC1 (configuration not stated) | 24.4 |
| COc1cccc2c1OCC(CNc1ccc(C)nn1)C2 (configuration not stated) | 8.62 |
| O=C(CCCc1nc(-c2ccccc2)no1)N1CCN(CCO)CC1 | -3.54 |

| Compound | cytotoxicity at 10 µM [%] |
| --- | --- |
| COc1ccc(OC)c(C(=O)N(C)Cc2nnc3ccccn23)c1 | -0.972 |
| Clc1cccnc1N1CCC(NCc2cccc3cn[nH]c23)C1 (configuration not stated) | 13.7 |
| COCCN1CCC(Cc2cncc(-c3ccc(C(=O)O)cc3)n2)CC1 | -27.6 |
| COCC1c2nnn(CC3CC3)c2CCN1C(=O)c1cccn1C (configuration not stated) | -133 |
| Cc1cc(N2CCOCC2)ccc1NC(C)c1nc(C(C)C)no1 (configuration not stated) | -12.3 |
| O=C(NC1CCN(c2ncccn2)CC1)c1sccc1C1CC1 | -5.75 |
| COCC(=O)N1CC[C@@H]2O[C@@H](COCc3csc(C)n3)CC[C@@H]21 | 3.24 |
| FC(F)(F)CCc1ccnc(NCc2csc(N3CCOCC3)n2)n1 | -4.13 |
| Cn1cc(C2CC(=O)NC23CCN(C(=O)NC2CC2)CC3)cn1 (configuration not stated) | 4.97 |
| CC[C@@H](CO)NC(=O)c1cc(COc2ccc(OC)cc2Cl)[nH]n1 | -34.4 |
| COc1ccccc1CN1CC[C@]2(C[C@@H](OCC(=O)N(C)C)CO2)C1 | -112 |
| CN(C)C(=O)NCC1CC2(CO1)CN(c1nncs1)C2 (configuration not stated) | -96.3 |
| Cc1occc1C(=O)N1CCC2(CC1)CC(OCc1ccccn1)CO2 (configuration not stated) | -71.7 |
| CNC(=O)c1cccc(NC(=O)c2ccnc(N(C)C)c2)c1C | 4.9 |
| Cc1cc(NC(=O)CN2CCn3c(C)nnc3C2)no1 | -3.82 |
| COc1ccccc1C(=O)N1CC(Cc2nccc3ccn(C)c23)C1 | -0.619 |
| Cc1nn(C)c(N2CCOCC2)c1CNCc1nccs1 | -6.33 |
| Cc1csc(CN(CC2CCCO2)C(=O)c2occc2C)n1 (configuration not stated) | 0.489 |
| Cc1ccc(C(C)NC(=O)CSCC(N)=O)cc1 (configuration not stated) | 3.37 |
| CCc1cc(NCCNc2ccncc2C)n2nc(C)c(C)c2n1 | 3.29 |
| Cc1ccc(-c2cc(C(=O)NCCN3CCCS3(=O)=O)[nH]n2)cc1 | -7.57 |
| COc1ccc(-c2noc(Cn3cc(C)cn3)n2)c(OC)c1OC | -8.42 |
| CC1CCN(CCNC(=O)c2scnc2Cl)CC1 | -4.2 |

| Compound | cytotoxicity at 10 µM [%] |
| --- | --- |
| CC(C)C1CN(c2ncccc2Cl)CCC(=O)N1Cc1ccc(F)cc1 (configuration not stated) | 2.41 |
| O=C(C1CCN(Cc2nc(-c3ccco3)no2)CC1)N1CCCC1 | -3.4 |
| COCC(=O)N1CCN(c2cc(C)nc(C3CCCN3C(C)=O)c2)CC1 (configuration not stated) | 1.86 |
| CN(C(=O)c1ccccn1)c1nnc(C2CCOC2)s1 (configuration not stated) | 0.07 |
| Cc1nc(C)n(CC2CCCN(c3ccc(C#N)cn3)C2)n1 (configuration not stated) | -9.67 |
| CC(NC(=O)NCC(C)(C)C(N)=O)c1nc(-c2ccccc2)cs1 (configuration not stated) | 12.7 |
| CC1(c2ccccc2)CCC(=O)N(CCN2CCCOC2=O)C1 (configuration not stated) | -3.99 |
| CC(C)(NC(=O)C1CCN(C2CCCCC2)CC1)c1nnc(N)s1 | 6.17 |
| COCCN1CCCn2c(nc(CNC(=O)COC)cc2=O)C1 | -106 |
| COC(=O)C(NC(=O)CCc1ccco1)c1cc(F)ccc1F (configuration not stated) | -0.448 |
| CCN1CCCCC1C(=O)N1CCN(C(=O)OC)CC1 (configuration not stated) | -4.81 |
| CS(=O)(=O)NC1CCN(c2cccc(F)c2C#N)CC1 | -3.6 |
| CCOc1ccc2[nH]c3c(N(C)CC4OCCO4)ncnc3c2c1 | 15.2 |
| Clc1cc(Cl)cc(CN2CCC(NCc3ncc[nH]3)CC2)c1 | 18.4 |
| CCn1nc(C(C)C)cc1C(=O)NCc1nc2ccc(OC)cc2[nH]1 | 4.28 |
| Cn1nnc2c(N3CC(C(=O)NCc4cccs4)C3)ncnc21 | 4.29 |
| CCN1CCN(C2CCN(Cc3nc(C)c(C)o3)CC2)C1=O | -9.92 |
| O=C(c1cc2c([nH]c1=O)CCC2)N1CCCCCC1c1ccncc1 (configuration not stated) | -9.31 |
| Cc1noc(C)c1-c1cncc(C2CCCN2Cc2cn(C)cn2)n1 (configuration not stated) | -20.4 |
| CNCCN1C(=O)CC[C@H]2CN(c3ncc(F)cn3)CC[C@H]21 | 1.68 |
| CC(c1cccs1)N(C)C(=O)c1cc(CN(C)Cc2ccccc2)on1 (configuration not stated) | 5.44 |
| Nc1ccc(CC2CCCN(Cc3c[nH]cn3)C2)nn1 (configuration not stated) | -0.701 |
| COCCCn1c(CN2CCCCO2)cnc1S(=O)(=O)C1CCCC1 | 4.24 |

| Compound | cytotoxicity at 10 µM [%] |
| --- | --- |
| Cc1ccc(S(=O)(=O)NC(C)(C)CN)c(F)c1 | -8.73 |
| CC(C(=O)NCc1cccs1)N1CCN(Cc2nccn2C)CC1 (configuration not stated) | -14.5 |
| Cc1nccn1-c1cccc(C2CCCN(C(=O)c3cc[nH]n3)C2)n1 (configuration not stated) | 0.481 |
| O=C(Cc1ccc2c(c1)OCO2)N[C@@H]1CCNC[C@H]1O | 0.635 |
| CC(=O)N1CCCCC1c1cc(CO)[nH]n1 (configuration not stated) | -0.671 |
| Cc1oc(-c2ccco2)nc1CC(=O)N1CCN(C2CCC2)CC1 | 4.33 |
| CC(C)[C@H]1CN(S(=O)(=O)c2cccnc2)C[C@@H]1N | 1.31 |
| CNC(=O)[C@H]1C[C@H]2OCC[C@H]2N(Cc2ccc(C)o2)C1 | 11.8 |
| Cn1cncc1CN1CCC2(CC1)COCCN(S(C)(=O)=O)C2 | 4.73 |
| CC(C)CNc1cc(-c2c[nH]nc2C2CCN(C(=O)C3CC3)C2)ccn1 (configuration not stated) | 83.8 |
| Cc1cc(CN(C)C(=O)c2ccc(F)cc2Br)no1 | 0.864 |
| CS(=O)(=O)N1CCCC12CCN(Cc1ccoc1)CC2 | -3.98 |
| O=C(CC1NC(N2CCc3ccccc32)=NC1=O)Nc1ccccc1 (configuration not stated) | -1.3 |
| CCS(=O)(=O)N1CCN(C(C)c2ncc(-c3ccccc3)o2)CC1 (configuration not stated) | 3.44 |
| CCN(CC)S(=O)(=O)N1CCCN(CC(=O)NC(C)C)CC1 | 2.75 |
| Cc1ccc(S(N)(=O)=O)cc1C(=O)NC1CCCN(C)C1 (configuration not stated) | -1.96 |
| Cn1ncc2c(NC3CCC3)nc(-c3ccncc3)nc21 | 16.7 |
| Cc1cnn(C2CCCN(C(=O)CCc3nccs3)C2)c1 (configuration not stated) | -4.49 |
| O=C(Cn1cccn1)N1CCC(c2nnc(-c3ccsc3)o2)CC1 | 6.88 |
| Cc1noc(C)c1-c1ccc(C2CCCN2C(=O)c2cccnc2)nc1 (configuration not stated) | 4.7 |
| CC(C)Nc1nc(N2CCOCC2)nc2c1CN(Cc1ccoc1)CC2 | 1.52 |
| CCc1ccc(Cn2nccc2NC(=O)C2CCS(=O)(=O)C2)cc1 (configuration not stated) | -1.32 |
| Cc1cc(C(=O)OCC2CCCN2C(N)=O)c(C)o1 (configuration not stated) | 6.72 |

| Compound | cytotoxicity at 10 µM [%] |
| --- | --- |
| O=C(COc1ccc(C(F)(F)F)cc1)N1CCOCC1c1ncon1 (configuration not stated) | -12.5 |
| Cc1cnn(CC2CN(Cc3csc(C(C)C)n3)CCO2)c1 (configuration not stated) | 5.58 |
| O=C(NC1CC1)C1CNCCN1C(=O)CCc1ccc2c(c1)OCO2 (configuration not stated) | -0.766 |
| Cc1ccsc1C(=O)NC1CCS(=O)(=O)c2ccccc21 (configuration not stated) | 2.93 |
| Cn1nnc2c(N3CC(C(=O)NCCC4=CCCCC4)C3)ncnc21 | 8.41 |
| CC(Nc1ccc(CN2CCCC2=O)cc1)C(=O)N(C)CCC#N (configuration not stated) | 13.7 |
| O=C(CN1C(=O)CCC1=O)NCc1nn(C2CCCC2)c2c1CCCC2 | 1.97 |
| COCCN(C)CC(=O)N1C[C@@H]2CC[C@H]1CN(C(=O)c1ccncc1)C2 | -0.908 |
| COC(=O)c1ccc(N2CCN(C(=O)c3cccnc3)C(C)C2)cc1 (configuration not stated) | 4.54 |
| Fc1cccnc1N1CCCC(c2nccs2)C1 (configuration not stated) | 1.48 |
| Cc1cnn(CC(C)NCc2csc(-c3cccs3)n2)c1 (configuration not stated) | -5.8 |
| COCC1CN(Cc2ccoc2)Cc2cn(C)nc21 (configuration not stated) | 7.55 |
| COCCN1CCCC1(C)c1nc(C)cc(N)n1 (configuration not stated) | -3.73 |
| Cc1ccc(NC2CCN(C(=O)CCc3nccs3)CC2)nn1 | -9.93 |
| CCOc1cc(CNCc2cnc(C)cn2)c(Cl)cc1OC(C)C | 4.86 |
| Cc1cnc(CN(C)C2CCN(Cc3nc4ccccc4n3C)C2)o1 (configuration not stated) | 2.57 |
| CN(Cc1ccc(O)cc1)C(=O)NCc1nnc2n1CCCCC2 | -11.1 |
| COc1ccc(-c2noc(Cn3cnc(C)c3)n2)c(OC)c1OC | -13.2 |
| COc1ccc(C2CCCCCN2CCCNS(C)(=O)=O)cc1 (configuration not stated) | -6.07 |
| CN(Cc1ccsc1)C(=O)CN1CCCC(Cn2cncn2)C1 (configuration not stated) | -11.3 |
